Laboratory results as given in paper PMC6203112 (International Journal of Chronic Obstructive Pulmonary …, 2018).
Marks after values point to notes of the source that are not given here.

Assays:
[1] = Study 2 Part 2: repeat ascending dose; type: in vivo, human; settings: MDDPI; for Racc / CL/F / AUC(0-t): geometric mean (% CV); for AUC(0-t) / Tmax: human, plasma, inhaled; for Tmax: median (range)
In short: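 Blood was collected in lithium heparin, chilled on ice, and centrifuged at 2,000 ×g for 15 min at ~4°C. Plasma was stabilised with 1 M citric acid (100 µL per 1 mL plasma) and stored at ≤−65°C. After solid-phase extraction, samples were assayed by validated LC-MS/MS with heated electrospray and a deuterated internal standard (LLOQ 10 pg/mL). PK parameters were derived non-compartmentally.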

[2] = Study 2 Part 2: adverse events after multiple BID doses via MDDPI; type: in vivo, human; settings: N=9
In short: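 Study 2 Part 2 used three parallel escalating cohorts of healthy men and women. Subjects inhaled test compound at 1,200, 2,000 or 2,400 µg twice daily, or placebo, for 14 days via a reservoir multi-dose dry-powder inhaler, confined from day −2 to day 15. AEs were recorded with investigator-assessed relation to study medication, as number (%) of the safety population.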

[3] = cited from earlier work
[4] = Study 2 Part 1: adverse events after single doses via MDDPI; type: in vivo, human
In short: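 Study 2 Part 1 was a three-period single ascending dose design in healthy men and women, with four randomized treatment sequences. At each visit, test compound (2,400, 4,000, 4,800 µg) or placebo was inhaled via a reservoir multi-dose dry-powder inhaler, with the dose rising each visit. AEs and investigator-judged relation to study drug were recorded, reported as number (%) of the safety population.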

[5] = Study 1 Part 1: adverse events after single doses via SDDPI; type: in vivo, human
In short: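 Study 1 Part 1 used a crossover design in healthy men aged 18–55. Single inhaled doses of test compound (20–2,000 µg) or matching placebo were given via a capsule-based single-dose dry-powder inhaler. Investigators recorded each AE and its relation to study medication. Counts are number (%) of the safety population, defined as randomized subjects receiving at least one dose.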

[6] = human liver; cited from earlier work
[7] = rats and ferrets, intratracheal administration at doses compatible with those used in humans; cited from earlier work

What does the source list for CS(=O)(=O)Nc1ccc(C(=O)O[C@@H](Cc2c(Cl)c[n+]([O-])cc2Cl)c2ccc(OC(F)F)c(OCC3CC3)c2)cc1OCC1CC1 [CHF6001]?
Racc ([1]; 1,200 µg BID, Day 14, N=9): 6.66 (38.4); CL/F ([1]; 1,200 µg BID, Day 14, n=8): 588 (50.7) ^a mL/min; CL/F ([1]; 2,000 µg BID, Day 14, N=9): 652 (39.0) mL/min; Racc ([1]; 2,000 µg BID, Day 14, N=9): 6.28 (19.5); CL/F ([1]; 2,400 µg BID, Day 14, n=8): 646 (37.0) ^a mL/min; Racc ([1]; 2,400 µg BID, Day 14, n=8): 5.47 (36.6) ^a; AUC(0-t) ([1]; 1200 µg, AUC0–12 h, 1,200 µg BID, Day 14, N=9): 34 ng·h/mL; Tmax ([1]; 1200 µg, tmax, 1,200 µg BID, Day 14, N=9): 1.6 h; AUC(0-t) ([1]; 2000 µg, AUC0–12 h, 2,000 µg BID, Day 14, N=9): 51.1 ng·h/mL; Tmax ([1]; 2000 µg, tmax, 2,000 µg BID, Day 14, N=9): 1.5 h; AUC(0-t) ([1]; 2400 µg, AUC0–12 h, 2,400 µg BID, Day 14, n=8): 61.9 ng·h/mL; Tmax ([1]; 2400 µg, tmax, 2,400 µg BID, Day 14, n=8): 2.3 h; AE considered related to study medication ([2]; 1,200 µg BID 14 days): 4 (44.4) Number (%) of subjects; AE leading to death ([2]; 1,200 µg BID 14 days): 0 Number (%) of subjects; AE leading to withdrawal ([2]; 1,200 µg BID 14 days): 0 Number (%) of subjects; At least one AE ([2]; 1,200 µg BID 14 days): 6 (66.7) Number (%) of subjects; At least one SAE ([2]; 1,200 µg BID 14 days): 0 Number (%) of subjects; Back pain (AE) ([2]; 1,200 µg BID 14 days): 0 Number (%) of subjects; Diarrhea (AE considered related to study medication) ([2]; 1,200 µg BID 14 days): 1 (11.1) Number (%) of subjects; Flatulence (AE considered related to study medication) ([2]; 1,200 µg BID 14 days): 1 (11.1) Number (%) of subjects; Headache (AE considered related to study medication) ([2]; 1,200 µg BID 14 days): 3 (33.3) Number (%) of subjects; Headache (AE) ([2]; 1,200 µg BID 14 days): 3 (33.3) Number (%) of subjects; Nausea (AE considered related to study medication) ([2]; 1,200 µg BID 14 days): 0 Number (%) of subjects; Parosmia (AE considered related to study medication) ([2]; 1,200 µg BID 14 days): 0 Number (%) of subjects; Severe AE ([2]; 1,200 µg BID 14 days): 0 Number (%) of subjects; AE leading to death ([2]; 2,000 µg BID 14 days): 0 Number (%) of subjects; AE leading to withdrawal ([2]; 2,000 µg BID 14 days): 0 Number (%) of subjects; At least one AE ([2]; 2,000 µg BID 14 days): 5 (55.6) Number (%) of subjects; At least one SAE ([2]; 2,000 µg BID 14 days): 0 Number (%) of subjects; Back pain (AE) ([2]; 2,000 µg BID 14 days): 3 (33.3) Number (%) of subjects; Diarrhea (AE considered related to study medication) ([2]; 2,000 µg BID 14 days): 0 Number (%) of subjects; Flatulence (AE considered related to study medication) ([2]; 2,000 µg BID 14 days): 0 Number (%) of subjects; Headache (AE considered related to study medication) ([2]; 2,000 µg BID 14 days): 2 (22.2) Number (%) of subjects; Headache (AE) ([2]; 2,000 µg BID 14 days): 2 (22.2) Number (%) of subjects; Nausea (AE considered related to study medication) ([2]; 2,000 µg BID 14 days): 0 Number (%) of subjects; Parosmia (AE considered related to study medication) ([2]; 2,000 µg BID 14 days): 0 Number (%) of subjects; Severe AE ([2]; 2,000 µg BID 14 days): 1 (11.1) Number (%) of subjects; AE considered related to study medication ([2]; 2,400 µg BID 14 days): 1 (11.1) Number (%) of subjects; AE leading to death ([2]; 2,400 µg BID 14 days): 0 Number (%) of subjects; AE leading to withdrawal ([2]; 2,400 µg BID 14 days): 1 (11.1) Number (%) of subjects; At least one AE ([2]; 2,400 µg BID 14 days): 7 (77.8) Number (%) of subjects; At least one SAE ([2]; 2,400 µg BID 14 days): 0 Number (%) of subjects; Back pain (AE) ([2]; 2,400 µg BID 14 days): 5 (55.6) Number (%) of subjects; Diarrhea (AE considered related to study medication) ([2]; 2,400 µg BID 14 days): 0 Number (%) of subjects; Flatulence (AE considered related to study medication) ([2]; 2,400 µg BID 14 days): 0 Number (%) of subjects; Headache (AE considered related to study medication) ([2]; 2,400 µg BID 14 days): 1 (11.1) Number (%) of subjects; Headache (AE) ([2]; 2,400 µg BID 14 days): 2 (22.2) Number (%) of subjects; Nausea (AE considered related to study medication) ([2]; 2,400 µg BID 14 days): 0 Number (%) of subjects; Parosmia (AE considered related to study medication) ([2]; 2,400 µg BID 14 days): 0 Number (%) of subjects; Severe AE ([2]; 2,400 µg BID 14 days): 0 Number (%) of subjects; systemic bioavailability ([3]; after intratracheal administration): low systemic bioavailability; bioavailability ([3]; after oral administration): very low bioavailability; elimination ([3]; following intravenous administration, predominantly via the fecal route): rapidly eliminated; AE considered related to study medication ([4]; single dose 2,400 µg, N=9): 1 (11.1) Number (%) of subjects; AE leading to death ([4]; single dose 2,400 µg, N=9): 0 Number (%) of subjects; AE leading to withdrawal ([4]; single dose 2,400 µg, N=9): 1 (11.1) Number (%) of subjects; At least one AE ([4]; single dose 2,400 µg, N=9): 3 (33.3) Number (%) of subjects; At least one SAE ([4]; single dose 2,400 µg, N=9): 0 Number (%) of subjects; Severe AE ([4]; single dose 2,400 µg, N=9): 1 (11.1) Number (%) of subjects; AE considered related to study medication ([4]; single dose 4,000 µg, N=8): 1 (12.5) Number (%) of subjects; AE leading to death ([4]; single dose 4,000 µg, N=8): 0 Number (%) of subjects; AE leading to withdrawal ([4]; single dose 4,000 µg, N=8): 0 Number (%) of subjects; At least one AE ([4]; single dose 4,000 µg, N=8): 1 (12.5) Number (%) of subjects; At least one SAE ([4]; single dose 4,000 µg, N=8): 0 Number (%) of subjects; Severe AE ([4]; single dose 4,000 µg, N=8): 0 Number (%) of subjects; AE considered related to study medication ([4]; single dose 4,800 µg, N=8): 0 Number (%) of subjects; AE leading to death ([4]; single dose 4,800 µg, N=8): 0 Number (%) of subjects; AE leading to withdrawal ([4]; single dose 4,800 µg, N=8): 0 Number (%) of subjects; At least one AE ([4]; single dose 4,800 µg, N=8): 1 (12.5) Number (%) of subjects; At least one SAE ([4]; single dose 4,800 µg, N=8): 0 Number (%) of subjects; Severe AE ([4]; single dose 4,800 µg, N=8): 0 Number (%) of subjects; AE considered related to study medication ([5]; single dose 20 µg, N=8): 0 Number (%) of subjects; AE leading to death ([5]; single dose 20 µg, N=8): 0 Number (%) of subjects; AE leading to withdrawal ([5]; single dose 20 µg, N=8): 0 Number (%) of subjects; At least one AE ([5]; single dose 20 µg, N=8): 1 (12.5) Number (%) of subjects; At least one SAE ([5]; single dose 20 µg, N=8): 0 Number (%) of subjects; Severe AE ([5]; single dose 20 µg, N=8): 0 Number (%) of subjects; AE considered related to study medication ([5]; single dose 100 µg, N=8): 0 Number (%) of subjects; AE leading to death ([5]; single dose 100 µg, N=8): 0 Number (%) of subjects; AE leading to withdrawal ([5]; single dose 100 µg, N=8): 0 Number (%) of subjects; At least one AE ([5]; single dose 100 µg, N=8): 0 Number (%) of subjects; At least one SAE ([5]; single dose 100 µg, N=8): 0 Number (%) of subjects; Severe AE ([5]; single dose 100 µg, N=8): 0 Number (%) of subjects; AE considered related to study medication ([5]; single dose 200 µg, N=8): 0 Number (%) of subjects; AE leading to death ([5]; single dose 200 µg, N=8): 0 Number (%) of subjects; AE leading to withdrawal ([5]; single dose 200 µg, N=8): 1 (12.5) Number (%) of subjects; At least one AE ([5]; single dose 200 µg, N=8): 3 (37.5) Number (%) of subjects; At least one SAE ([5]; single dose 200 µg, N=8): 0 Number (%) of subjects; Severe AE ([5]; single dose 200 µg, N=8): 0 Number (%) of subjects; AE considered related to study medication ([5]; single dose 400 µg, N=7): 0 Number (%) of subjects; AE leading to death ([5]; single dose 400 µg, N=7): 0 Number (%) of subjects; AE leading to withdrawal ([5]; single dose 400 µg, N=7): 0 Number (%) of subjects; At least one AE ([5]; single dose 400 µg, N=7): 2 (28.6) Number (%) of subjects; At least one SAE ([5]; single dose 400 µg, N=7): 0 Number (%) of subjects; Severe AE ([5]; single dose 400 µg, N=7): 0 Number (%) of subjects; AE considered related to study medication ([5]; single dose 800 µg, N=7): 0 Number (%) of subjects; AE leading to death ([5]; single dose 800 µg, N=7): 0 Number (%) of subjects; AE leading to withdrawal ([5]; single dose 800 µg, N=7): 0 Number (%) of subjects; At least one AE ([5]; single dose 800 µg, N=7): 3 (42.9) Number (%) of subjects; At least one SAE ([5]; single dose 800 µg, N=7): 0 Number (%) of subjects; Severe AE ([5]; single dose 800 µg, N=7): 0 Number (%) of subjects; AE considered related to study medication ([5]; single dose 1,600 µg, N=7): 0 Number (%) of subjects; AE leading to death ([5]; single dose 1,600 µg, N=7): 0 Number (%) of subjects; AE leading to withdrawal ([5]; single dose 1,600 µg, N=7): 0 Number (%) of subjects; At least one AE ([5]; single dose 1,600 µg, N=7): 2 (28.6) Number (%) of subjects; At least one SAE ([5]; single dose 1,600 µg, N=7): 0 Number (%) of subjects; Severe AE ([5]; single dose 1,600 µg, N=7): 0 Number (%) of subjects; AE considered related to study medication ([5]; single dose 2,000 µg, N=6): 0 Number (%) of subjects; AE leading to death ([5]; single dose 2,000 µg, N=6): 0 Number (%) of subjects; AE leading to withdrawal ([5]; single dose 2,000 µg, N=6): 0 Number (%) of subjects; At least one AE ([5]; single dose 2,000 µg, N=6): 0 Number (%) of subjects; At least one SAE ([5]; single dose 2,000 µg, N=6): 0 Number (%) of subjects; Severe AE ([5]; single dose 2,000 µg, N=6): 0 Number (%) of subjects; metabolic stability [6]: metabolically stable; emesis or nausea [7]: no evidence of emesis or nausea
